We go through twelve compounds from ChEMBL document CHEMBL3739334, “Spiroindole Alkaloids and Spiroditerpenoids from Aspergillus duricaulis and Their Potential Neuroprotective Effects” (J Nat Prod, 2015).

A short description of data set [1]: Cytotoxicity against rat PC12 cells. In kind it is cell-based. The conditions noted are these: pc-12.
Data set [2] deals with T1, Amyloid-beta precursor protein (Homo sapiens, UniProt P05067). Kind of data set: Inhibition of amyloid beta (1 to 42 residues) (unknown origin) aggregation after 24 hrs by thioflavin T assay. The procedure, abridged:
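Aβ1−42 was dissolved in DMSO as a 1 mg/mL stock, then incubated at 20 μM with a range of sample concentrations for 24 h at 37 °C. Thioflavin T was added to 3 μM, and fluorescence was read 30 min later (ex 442 nm, em 485 nm). Aβ alone served as control. Run in triplicate; IC50 is the mean.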

For data set [3], the target named is T1, Amyloid-beta precursor protein. The data set is described as follows: Inhibition of amyloid beta (1 to 42 residues) (unknown origin) aggregation at 100 uM after 24 hrs by thioflavin T assay.

Some results are limits rather than exact numbers.

T1 sequence (P05067 whole entry, the tested form may be a part): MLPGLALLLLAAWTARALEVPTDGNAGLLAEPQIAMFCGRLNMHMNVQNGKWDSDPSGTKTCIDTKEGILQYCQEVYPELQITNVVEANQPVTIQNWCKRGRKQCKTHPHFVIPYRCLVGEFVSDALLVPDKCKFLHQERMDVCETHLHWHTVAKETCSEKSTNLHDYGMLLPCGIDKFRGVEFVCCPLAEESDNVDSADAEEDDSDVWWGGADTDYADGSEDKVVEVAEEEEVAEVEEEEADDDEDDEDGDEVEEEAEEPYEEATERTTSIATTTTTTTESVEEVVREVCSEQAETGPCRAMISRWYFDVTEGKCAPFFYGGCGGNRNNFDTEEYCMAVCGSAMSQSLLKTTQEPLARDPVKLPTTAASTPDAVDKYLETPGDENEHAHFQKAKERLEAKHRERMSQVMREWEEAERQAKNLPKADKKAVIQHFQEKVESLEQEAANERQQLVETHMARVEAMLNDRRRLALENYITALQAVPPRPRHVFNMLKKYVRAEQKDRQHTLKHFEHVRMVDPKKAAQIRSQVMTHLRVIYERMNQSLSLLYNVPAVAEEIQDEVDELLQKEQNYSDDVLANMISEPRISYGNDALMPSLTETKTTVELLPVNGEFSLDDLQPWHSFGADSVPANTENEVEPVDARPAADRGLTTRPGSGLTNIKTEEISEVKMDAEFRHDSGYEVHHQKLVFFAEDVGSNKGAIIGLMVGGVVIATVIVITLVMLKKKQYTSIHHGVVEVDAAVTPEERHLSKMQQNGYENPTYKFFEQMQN

What is called IC50 is the concentration that inhibits the measured activity by half. In general, inhibition refers to the change of the read-out against control, counted positive when it falls. A lower inhibition goes with a response near the control. With `C[C@H]1CN2C[C@]34C[C@@]5(C(=O)Nc6c5ccc5c6C=CC(C)(C)O5)C(C)(C)[C@@H]3C[C@@]2(C1)C(=O)N4C`, in data set [1], the Activity entry is on record as “Toxic”. Also, the IC50 in data set [2] was 204 µM. Further, the inhibition in data set [3] was 30%.

Regarding `O=C(/C=C/c1ccc(O)c(O)c1)O[C@H](Cc1ccc(O)c(O)c1)C(=O)O` [ROSMARINIC ACID], the IC50 in data set [2] came out at 71.9 µM. The same measure, in the same setting: as for `CC1=CC[C@@H]2[C@@]3(C)C=CC(=O)OC(C)(C)[C@@H]3CC[C@@]2(C)[C@]12Cc1c(c(C)c(C)oc1=O)O2`, the figure is greater than 300 µM.

In data set [2], `CC1(C)C=Cc2cc(C(=O)O)ccc2O1` registered an IC50 greater than 300 µM.

With `CN1C(=O)[C@@]23CCC(=O)N2C[C@@]12C[C@@]1(C(=O)Nc4c1ccc1c4C=CC(C)(C)O1)C(C)(C)[C@@H]2C3`, in data set [2], half-maximal inhibition (IC50) was put at 187 µM. The inhibition in data set [3] came to 30%. Take `C[C@@H]1C[C@@]23C[C@H]4C(C)(C)[C@@]5(C[C@]4(CN2C1=O)N(C)C3=O)C(=O)Nc1c5ccc2c1OC=CC(C)(C)O2`: the IC50 in data set [2] is greater than 300 µM.

In data set [2], `C[C@H]1CN2C[C@]34C[C@@]5(C(=O)Nc6c5ccc5c6OC=CC(C)(C)O5)C(C)(C)[C@@H]3C[C@@]2(C1)C(=O)N4C` displayed an IC50 of 269 µM. The inhibition in data set [3] amounted to 30%. In the case of `CC1=CC[C@@H]2[C@@]3(C)[C@@H](O)CC(=O)OC(C)(C)[C@@H]3CC[C@@]2(C)[C@]12Cc1c(c(C)c(C)oc1=O)O2`, the IC50 in data set [2] was greater than 300 µM.

For `C[C@@H]1C[C@@]23C[C@H]4C(C)(C)[C@@]5(C[C@]4(CN2C1=O)NC3=O)C(=O)Nc1c5ccc2c1OC=CC(C)(C)O2`, the IC50 in data set [2] is greater than 300 µM. As to `C[C@@H]1C[C@@]23C[C@H]4C(C)(C)[C@@]5(C[C@]4(CN2C1=O)NC3=O)C(=O)Nc1c5ccc2c1C=CC(C)(C)O2`, the midpoint of inhibition in data set [2], the IC50, lay at 244 µM. In data set [3], the inhibition amounted to 30%. `CC(=O)O[C@H]1CC(=O)OC(C)(C)[C@@H]2CC[C@]3(C)[C@H](CC=C(C)[C@@]34C[C@]3(OC(C)=C(C)C3=O)C(=O)O4)[C@@]12C` registered an IC50 in data set [2] greater than 300 µM. Same read-out and setting: the same measure for `C[C@@H]1C[C@@]23C[C@H]4C(C)(C)[C@@]5(C[C@]4(CN2C1=O)N(C)C3=O)C(=O)Nc1c5ccc2c1C=CC(C)(C)O2`: greater than 300 µM.
